In publication PMC12034291 (International Journal of Nanomedicine, 2025):
In brackets after ≈: the same amount, converted by molar mass. Entries after “also recorded” stand apart in the source; their conditions may differ.

Tests used:
[1] = UV-visible spectrophotometry of TMVP1 coupling rate; type: physicochemical; settings: FAM-labeled TMVP1
In short: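 Coupling efficiency of the FAM-labelled peptide to liposomes was measured by UV-visible absorbance at 456 nm, before and after coupling. Coupling rate = (absorbance decrease)/(absorbance before coupling) × 100%. Liposome-bound peptide concentration was estimated from this rate.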

[2] = after combining with nanoprobes; cited from earlier work
[3] = tested on: FLT4 protein; experiment: Surface plasmon resonance; type: binding; settings: TMVP1 10 mg/mL; FLT4 protein 0.6 mg/mL on CM5 chip
In short: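 SPR on a […]. Recombinant FLT4 protein (0.6 mg/mL) was coupled directly to a CM5 chip as the solid phase. The peptide (10 mg/mL) was run as analyte in the mobile phase. The maximum binding response within 150 s was recorded in RU, where 1 RU = 1 pg/mm² surface change.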

[4] = tested on: U87 cells; experiment: CCK-8 cytotoxicity assay, U87 cells; type: cell-based, human
In short: (§1)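 CCK-8 viability assay in cells grown in high-glucose DMEM with 10% FBS at 37°C, 5% CO2. Peptide alone was tested at 0, 15, 30, 60 and 120 μg/mL in medium with 10% serum. Blank wells received medium only. Because the test material carries a fluorescent label, parallel wells without CCK-8 gave a D(450) background, which was subtracted. Viability (%) = (experimental − blank)/(control − blank) × 100. Three independent repeats, mean ± SD, t-test/one-way ANOVA.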

[5] = cited from earlier work
[6] = tested on: FLT4 protein (U87 and U373 cells); experiment: Fluorescent peptide in vitro binding / colocalization with FLT4; type: cell-based, human; settings: FAM-labeled TMVP1; confocal, green and red light brightness 110
[7] = tested on: FLT4; settings: cited from earlier work
[8] = tested on: HEB cells; experiment: CCK-8 cytotoxicity assay, HEB cells; type: cell-based, human; settings: TMVP1 0, 15, 30, 60, 120 μg/mL, P>0.05
In short: as §1

Row | Compound | absorbance after coupling TMVP1 ([1]; 456 nm) | absorbance before coupling TMVP1 ([1]; 456 nm) | TMVP1 coupling rate ([1]; absorbance at 456 nm, (absorbance decrease before and after coupling)/(absorbance before coupling) × 100%) [%] | TMVP1 concentration (from coupling rate) ([1]; estimated from coupling rate) | biocompatibility and in vivo stability [2] | binding affinity to FLT4 (in words) [3] | cytotoxicity of peptide alone towards U87 cells ([4]; CCK-8, U87 cells, TMVP1 0, 15, 30, 60, 120 μg/mL, P>0.05) | immunogenicity versus traditional monoclonal antibodies [5] | fluorescence intensity, U87 versus U373 cell line [6] | binding speed to FLT4 versus traditional monoclonal antibodies [7] | biological toxicity of peptide alone to HEB cells [8] | IC50 ([4]; Homo sapiens, U-87 MG, read-out: IC50 (cytotoxicity)) [µg/mL]
1 | LARGR [TMVP1] | 0.069 | 0.296 | 76.68 | around 0.153 mg/mL | good biocompatibility and in vivo stability | strong binding affinity | did not show significant cytotoxicity towards U87 cells; also recorded: no significant biological toxicity | lower immunogenicity than traditional monoclonal antibodies | the fluorescence intensity in the U87 cell line was higher than in the U373 cell line | faster binding speed | no significant biological toxicity | –
2 | Cn1nnc2c(C(N)=O)ncn2c1=O [TMZ, Temozolomide, reference compound] | – | – | – | – | – | – | – | – | – | – | – | 48.4 (≈ 249 µM)
